Test results reported in ChEMBL document CHEMBL3758096, “1-[3-(2-Hydroxyethylsulfanyl)propanoyl]-3,5-bis(benzylidene)-4-piperidones: A novel cluster of P-glycoprotein dependent multidrug resistance modulators” (Bioorg Med Chem Lett, 2016).

Assays:
[1] = Cytotoxicity against human HSC2 cells after 48 hrs by MTT assay; format: functional; conditions: HSC-2, 48 h, pooled result: one value given for 3 cell lines, strains, targets or settings
Procedure, shortened: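 Compounds were incubated with cells at 37 °C for 48 hr. HSC-2 and HSC-4 squamous carcinoma cells were grown in supplemented DMEM, and viability was read by MTT. HL-60 promyelocytic leukemia cells were grown in supplemented RPMI1640, and viability was read by trypan blue exclusion. CC50 is the concentration killing 50% of cells, reported as an average.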

[2] = target: T1, ATP-dependent translocase ABCB1 (Homo sapiens, UniProt P08183); test: Inhibition of human MDR1 transfected in mouse L5178Y cells assessed as fluorescence activity ratio at 4 ug/ml after 10 mins by rhodamine 123 dye based fluorescence analysis; format: cell-based
T1 sequence (P08183 whole entry): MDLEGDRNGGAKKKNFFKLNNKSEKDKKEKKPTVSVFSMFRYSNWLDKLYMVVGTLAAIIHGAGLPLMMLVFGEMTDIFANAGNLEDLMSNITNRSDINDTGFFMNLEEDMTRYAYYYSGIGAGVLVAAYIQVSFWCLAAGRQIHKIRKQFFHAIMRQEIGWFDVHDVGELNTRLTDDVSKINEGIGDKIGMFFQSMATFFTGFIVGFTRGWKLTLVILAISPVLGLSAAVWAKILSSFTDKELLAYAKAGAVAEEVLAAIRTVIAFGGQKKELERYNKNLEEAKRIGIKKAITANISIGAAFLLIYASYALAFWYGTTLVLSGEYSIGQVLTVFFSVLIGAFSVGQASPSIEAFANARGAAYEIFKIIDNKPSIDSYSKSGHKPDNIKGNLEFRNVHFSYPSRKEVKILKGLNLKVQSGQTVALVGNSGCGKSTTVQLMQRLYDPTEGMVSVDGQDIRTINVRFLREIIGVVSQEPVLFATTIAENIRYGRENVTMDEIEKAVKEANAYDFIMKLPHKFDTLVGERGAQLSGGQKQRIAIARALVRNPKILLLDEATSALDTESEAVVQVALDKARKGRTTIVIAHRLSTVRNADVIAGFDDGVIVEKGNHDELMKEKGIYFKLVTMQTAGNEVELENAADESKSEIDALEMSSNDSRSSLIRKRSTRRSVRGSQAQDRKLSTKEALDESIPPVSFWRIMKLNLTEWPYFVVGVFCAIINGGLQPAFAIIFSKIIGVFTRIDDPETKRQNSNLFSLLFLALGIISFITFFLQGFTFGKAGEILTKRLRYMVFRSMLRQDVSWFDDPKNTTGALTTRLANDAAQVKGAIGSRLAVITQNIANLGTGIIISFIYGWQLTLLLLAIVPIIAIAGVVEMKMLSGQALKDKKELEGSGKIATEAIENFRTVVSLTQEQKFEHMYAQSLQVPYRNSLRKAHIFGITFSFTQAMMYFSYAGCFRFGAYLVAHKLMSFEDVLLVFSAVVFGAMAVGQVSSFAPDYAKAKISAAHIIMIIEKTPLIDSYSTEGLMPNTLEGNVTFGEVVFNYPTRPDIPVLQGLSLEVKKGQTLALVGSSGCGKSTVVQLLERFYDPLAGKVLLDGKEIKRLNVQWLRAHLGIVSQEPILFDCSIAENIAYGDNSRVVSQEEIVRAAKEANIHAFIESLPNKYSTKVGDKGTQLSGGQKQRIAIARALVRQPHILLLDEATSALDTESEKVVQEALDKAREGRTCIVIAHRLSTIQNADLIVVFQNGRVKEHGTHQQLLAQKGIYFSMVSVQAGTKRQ

[3] = target: T1, ATP-dependent translocase ABCB1; test: Inhibition of human MDR1 transfected in mouse L5178Y cells assessed as fluorescence activity ratio at 40 ug/ml after 10 mins by rhodamine 123 dye based fluorescence analysis; format: cell-based
[4] = target: T1, ATP-dependent translocase ABCB1; test: Ratio of human MDR1 modulation transfected in mouse L5178Y cells at 40 ug/ml to human MDR1 modulation transfected in mouse L5178Y cells at 4 ug/ml; format: cell-based
[5] = target: T1, ATP-dependent translocase ABCB1; test: Potency index, ratio of compound activity to verapamil hydrochloride activity for human MDR1 modulation transfected in mouse L5178Y cells at 4 ug/ml; format: cell-based

Row | Ratio [2] | Ratio [3] | Ratio [4] | Ratio [5] | SMILES | CC50 [1] [µM]
1 | – | – | – | – | N[C@@H](Cc1ccc(N(CCCl)CCCl)cc1)C(=O)O | 14
2 | 1.14 | 1.2 | 1.05 | – | O=C1/C(=C/c2ccccc2)CN(C(=O)CCSCCS(=O)(=O)O)C/C1=C\c1ccccc1 | 154
3 | 1.2 | 1.6 | 1.33 | – | Cc1ccc(/C=C2\CN(C(=O)CCSCCS(=O)(=O)O)C/C(=C\c3ccc(C)cc3)C2=O)cc1 | 126
4 | 1.14 | 1.71 | 1.5 | – | O=C1/C(=C/c2ccc(Cl)cc2)CN(C(=O)CCSCCS(=O)(=O)O)C/C1=C\c1ccc(Cl)cc1 | 29.7
5 | 1.14 | 1.71 | 1.5 | – | O=C1/C(=C/c2ccc([N+](=O)[O-])cc2)CN(C(=O)CCSCCS(=O)(=O)O)C/C1=C\c1ccc([N+](=O)[O-])cc1 | 4.73
6 | 4.71 | 42.4 | 9 | – | O=C1/C(=C/c2ccccc2)CN(C(=O)CCSCCO)C/C1=C\c1ccccc1 | 1.53
7 | 37.1 | 85.1 | 2.29 | 9 | COc1ccc(/C=C2\CN(C(=O)CCSCCO)C/C(=C\c3ccc(OC)cc3)C2=O)cc1 | 2.67
8 | 8.86 | 20 | 2.26 | – | O=C1/C(=C/c2ccc([N+](=O)[O-])cc2)CN(C(=O)CCSCCO)C/C1=C\c1ccc([N+](=O)[O-])cc1 | 0.39
9 | 55.4 | 44.4 | 0.8 | – | Cc1ccc(/C=C2\CN(C(=O)CCSCCO)C/C(=C\c3ccc(C)cc3)C2=O)cc1 | 1.56
10 | 49.2 | 45 | 0.92 | – | O=C1/C(=C/c2ccc(Cl)cc2)CN(C(=O)CCSCCO)C/C1=C\c1ccc(Cl)cc1 | 0.66
11 | 1.27 | 3.23 | 2.54 | – | COc1ccc(/C=C2\CN(C(=O)CCSCCS(=O)(=O)O)C/C(=C\c3ccc(OC)cc3)C2=O)cc1 | 91.7
12 | 18.9 | 126 | 6.67 | – | COc1ccc(/C=C2\CN(C(=O)CCSCCS)C/C(=C\c3ccc(OC)cc3)C2=O)cc1 | 3.37
